An excerpt weighted towards active compounds, which were near 1.8% of everything screened.
CCR6 antagonist – antagonists of human CCR6 receptor; CHO-K1 CCR6 PathHunter beta-arrestin, luminescence, CCL20-stimulated; AID 493098; 0.49% of 340,000 active; P51684; inhibition, % at 20 µM;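 active = compounds whose inhibition of the agonist-driven luminescence signal at 20 µM reaches about 50%, limit read from the data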;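 note: cells stimulated with CCL20 at 14 nM final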
Target sequence (P51684 whole entry, looked up): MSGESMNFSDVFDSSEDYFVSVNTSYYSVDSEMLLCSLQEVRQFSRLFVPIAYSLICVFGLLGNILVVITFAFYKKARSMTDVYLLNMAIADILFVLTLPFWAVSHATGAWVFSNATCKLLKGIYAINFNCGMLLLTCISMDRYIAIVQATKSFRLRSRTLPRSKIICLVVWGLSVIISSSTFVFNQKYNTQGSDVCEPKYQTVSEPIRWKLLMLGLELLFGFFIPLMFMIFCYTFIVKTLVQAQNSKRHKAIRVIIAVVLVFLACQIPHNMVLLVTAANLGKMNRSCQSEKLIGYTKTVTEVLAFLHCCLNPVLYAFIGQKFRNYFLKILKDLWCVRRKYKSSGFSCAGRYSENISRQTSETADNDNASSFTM
APJ antag – APJ receptor antagonism. P35414. CHO-K1 APJ beta-arrestin complementation, luminescence. inhibition, % at 20 µM. 0.32% of 330,000 active. AID 2521;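 active = inhibition above about 40% at 20 µM, limit read from the data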;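 note: cells challenged with 10 nM apelin-13 agonist together with compound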
B2AR ag – agonists of human beta-2 adrenergic receptor inducing internalization. Am2.2-beta2AR cells, FAP receptor internalization, flow cytometry. response, % (no concentration beside the values). 0.43% of 340,000 active. AID 504454;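 active = response above a set limit, near 3 SD of response in nonfluorescent compounds, cut at about 42% in these data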
CXCR6 inh – blocks human CXCR6 beta-arrestin recruitment. O00574. CHO-K1 PathHunter CXCR6 beta-arrestin, luminescence. inhibition, % at 20 µM. 0.36% of 360,000 active. AID 602244; in the data active = inhibition above about 34%, passing the limit was not always enough;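 note: antagonist mode with CXCL16 agonist at 10 nM final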
APJ agonist – activates the human apelin receptor APJ. CHO-K1 APJ PathHunter beta-arrestin, luminescence; 0% DMSO wells, 100% apelin. AID 2520. activation, % at 20 µM. 0.11% of 330,000 active;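 active = activation more than six SD over the plate average, tested at 20 µM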
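Assay system: engineered CHO-K1 APJ arrestin reporter cells; Amount: 1000 CHO-K1 reporter cells seeded per well; Dosing: one dose, 20 µM compound, 1% DMSO; Times: compound stimulation 90 min at 25 °C, detection 60 min; Measured by: luminescent beta-gal fragment complementation, chemiluminescent substrate; Read-out: APJ–arrestin association signal; Controls: DMSO vs Apelin-13 10 nM.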
EBI2 antag – EBI2 (human) antagonism; P32249; EBI2 beta-arrestin recruitment, luminescence, 7a,25-OHC stimulated; inhibition, % at 5 µM; 0.81% of 360,000 active; AID 651636; in the data active = inhibition above about 38%;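 note: enzyme fragment complementation signal reports receptor beta-arrestin coupling in cells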
Beta2AR ag CP1 – human beta-2 adrenergic receptor agonism, cherry pick; 25% of 1,100 active; Am2.2-beta2AR cells, FAP surface receptor, flow cytometry; hits give low values; shares compounds with B2AR ag; percent response (surface receptor), % at 10 µM;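 active = surface receptor percent response at or below 58%, roughly 3 SD from nonfluorescent compounds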
B2AR FAP counter – counter-screen for beta-2AR agonists: fluorescence in Am2.2 cells; shares compounds with B2AR ag; FAP fluorogen flow cytometry, fluorescence counterscreen; hits give low values; 1,100 tested, under 10 active; AID 588765; calls only at 10 µM;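 active = percent response below a set limit in fluorescence channel 1 and below 50% in channel 8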
Numbers stand for hits; – = inactive; · = no result shown; + = active, no number; ! = not confirmed by another sample.

SMILES | CCR6 antagonist | APJ antag | B2AR ag | CXCR6 inh | APJ agonist | EBI2 antag | Beta2AR ag CP1 | B2AR FAP counter
CN=C(Nc1ccc(C(=O)OC)s1)c1ccc(Cl)cc1 | – | – | – | – | – | – | · | ·
COc1cc(C)ccc1S(=O)(=O)NC(=O)C1(C)CCN1C(=O)Cc1ccccc1Cl (centres undefined) | · | · | · | – | · | – | · | ·
Cc1c(C(=O)N2CCN(c3ncccn3)CC2)oc2ccc(F)cc12 | – | – | – | – | – | – | · | ·
O=C(COC(=O)c1cncc(Br)c1)NC1CCCCCC1 | – | – | – | – | – | – | · | ·
CCc1ccc(C(=O)COC(=O)CCc2nc3ccccc3c(=O)[nH]2)cc1 | – | – | – | – | – | – | · | ·
CN(Cc1ccccc1)N=Nc1nc[nH]c1C(N)=O | · | · | · | – | · | – | · | ·
O=C(c1cccc(Cl)c1)N1CCN(Cc2ccc3c(c2)OCO3)CC1 | – | – | – | – | – | – | · | ·
O=C(COc1ccc(S(=O)(=O)N2CCOCC2)cc1)Nc1ccc(Cl)c(C(F)(F)F)c1 | – | – | – | – | – | – | – | –
N/C(=N\OC(=O)c1cccc2ccccc12)c1cccc([N+](=O)[O-])c1 | – | – | – | – | – | – | · | ·
O=C(NCc1ccccc1CN1CCCC1)c1cc2cc(Cl)ccc2o1 | – | – | – | – | – | – | · | ·
Cc1cccc(NC(=O)CNC(=O)CSc2nnc(C(F)(F)F)n2C)c1C | – | – | – | – | – | – | · | ·
CC(=O)N1CCN(C(=O)c2oc3ccccc3c2C)CC1 | – | – | – | – | – | – | · | ·
COc1ccc(CC(=O)Nc2ccc(-c3cn4ccccc4n3)cc2)cc1 | – | – | 93 | – | – | – | 19 | –
CCCCC[C@H](C)N1C[C@@H](COCc2ccccc2)Oc2cc(N3CC[C@@H](O)C3)ccc2S1(=O)=O | · | · | · | – | · | – | · | ·
CC(=O)c1ccc(S(=O)(=O)N2CCN(C(=O)c3ccc(COc4ccccc4)o3)CC2)cc1 | – | – | – | – | – | – | · | ·
CC(C)(C)S(=O)(=O)N1C[C@@H]2CC/C=C\C/C=C\2[C@H]1CCO | – | · | – | – | · | – | · | ·
COc1c2c(c(OC)c3ccccc13)[C@@]1(OC2)O[C@H](CCO)C[C@H](O)[C@H]1O | · | · | · | – | · | – | · | ·
OC(CNCc1cccc(Br)c1)c1ccccc1 (centres undefined) | – | – | – | – | – | – | – | –
Cc1ccc(C(=O)Nc2cccc(C(F)(F)F)c2)cc1NC(=O)c1csc(-c2ccncc2)n1 | – | – | 90.6 | – | – | – | 36.3! | +!
CC(C)Oc1ccc(C(CCNCc2ccc(O)cc2)c2ccccc2)cc1 (centres undefined) | – | – | – | – | – | – | – | –
CCNc1nc(OC)nc(N2CCC(Cc3ccccc3)CC2)n1 | – | – | – | – | – | – | · | ·
Cc1cc(C)n2nc(C(=O)Nc3ccc(S(=O)(=O)N4CCCC4)cc3)nc2n1 | – | – | 46 | – | – | – | – | –
O=C(C=Cc1ccccc1Cl)c1ccccc1 | – | · | – | – | · | – | · | ·
CCCC(=O)N1CCN(c2ccc(NC(=O)c3ccc(Br)o3)cc2)CC1 | – | – | – | – | – | – | – | –
CC(=O)Nc1ccc(OC(=O)c2ccc(Br)c([N+](=O)[O-])c2)cc1 | – | – | – | – | – | – | · | ·
N=c1n(CC(=O)c2ccc([N+](=O)[O-])cc2)c2ccccc2n1Cc1ccc(Cl)cc1 | – | – | 91 | – | – | – | 37 | –
COc1ccc(NC(=O)CNc2ccccc2C(C)=O)cc1S(=O)(=O)N1CCOCC1 | – | – | – | – | – | – | · | ·
Cc1ccc(NC(=O)C(c2ccccc2)c2ccccc2)c(O)c1 | – | – | 47.7 | – | – | – | – | –
CCN(CC(=O)Nc1ccccc1OC)C(=O)c1ccc(NS(=O)(=O)c2ccc(C(C)=O)cc2)cc1 | – | – | – | – | – | – | · | ·
